Reference: PMC9361925 (RSC Advances, 2022)
Read-outs that look alike come from different tables or passages of the source.

Assays:
[1] = tested on: SK-Lu-1 cells; test: Cell cycle analysis by flow cytometry; assay type: cell-based, human; details: 24 h
Summary of the method: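 Log-phase SK-LU-1 cells (3 × 10^5 per 25 cm2 flask) treated 24 h with test compound at 0.08, 0.16 or 0.32 μM. Controls: DMSO 0.05%, ellipticine 1.3 μM, vincristine 0.4 and 4 μM. Cells were PBS-washed and fixed in ice-cold 70% ethanol at −20 °C for 2 h. They were then treated with RNase A (1 mg mL−1, 37 °C, 15 min), stained with PI for 30 min and analysed by flow cytometry.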

[2] = tested on: SK-Lu-1 cells; test: Cell nucleus staining with Hoechst 33342; assay type: cell-based, human; details: 0.08 μM, 0.16 μM, and 0.32 μM, 24 h
[3] = tested on: caspase-3/7 activation in human lung SK-LU-1 cancer cells; test: Caspase-3/7 assay; assay type: cell-based; details: SK-LU-1 cells, 0.08 μM, 0.16 μM, and 0.32 μM
Summary of the method: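 SK-LU-1 cells (2 × 10^5 per well) incubated 5 h at 37 °C, 5% CO2, with test compound at 0.08, 0.16 or 0.32 μM. Controls: ellipticine 1.3 μM, vincristine 4 μM; solvent served as blank. Apo-ONE caspase-3/7 reagent was added, briefly shaken and left at room temperature for 1–18 h. Fluorescence was read at Ex 485/Em 530 nm. Activity = sample RFU minus blank RFU.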

[4] = tested on: SK-Lu-1 cells; test: Annexin V FITC and PI flow cytometry assay for apoptosis; assay type: cell-based, human; details: 24 h; for % Necrotic cells: Annexin-V/PI (Q2-1); for % Late apoptosis cells: Annexin-V/PI (Q2-2); for % Early apoptosis cells: Annexin-V/PI (Q2-4); for % Total apoptosis cells: early + late
Summary of the method: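 SK-LU-1 cells (3 × 10^5 per 25 cm2 flask; DMEM, 7–10% FBS, penicillin/streptomycin, 37 °C, 5% CO2) exposed 24 h to test compound. Controls: DMSO 0.5%, ellipticine 1.3 μM, vincristine 0.4 and 4 μM. Cells were harvested, washed in cold PBS and resuspended in annexin-binding buffer. They were stained with FITC-annexin V plus PI (100 μg mL−1 working solution) for 15 min at room temperature, then diluted and analysed by flow cytometry.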

[5] = tested on: epidermoid carcinoma (KB, ATCC number CCL-17); details: read-out: IC50 KB; KB cells; cited from earlier work
[6] = tested on: hepatocellular carcinoma (HepG2, ATCC number HB-8065); details: read-out: IC50 HepG2; HepG2 cells; cited from earlier work
[7] = tested on: breast (MCF7, HTB-22™) cancer cell line; details: read-out: IC50 MCF7; MCF7 cells; cited from earlier work
[8] = tested on: SK-Lu-1 cells; details: read-out: IC50 SK-Lu-1; cited from earlier work
[9] = tested on: human embryonic kidney (HEK-293, ATCC number CRL-1573) cell line; details: read-out: IC50 Hek-293; non-cancerous Hek-293 cells; cited from earlier work
[10] = tested on: epidermoid carcinoma (KB, ATCC number CCL-17); test: MTT cytotoxicity assay, KB cells; assay type: cell-based; details: Homo sapiens, 72 h, read-out: IC50 KB
Summary of the method: (§1)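 Log-phase cells in DMEM with 7–10% FBS and penicillin/streptomycin (37 °C, 5% CO2) seeded at 3 × 10^4 cells per mL. Exposed 3 days to test compound in DMSO at 1.00, 0.25, 0.0625 and 0.0156 μg mL−1. MTT (5 mg mL−1 stock in 0.1 M PBS, pH 7.4) added for 4 h at 37 °C; formazan dissolved in DMSO, absorbance at 540 nm. Growth inhibition calculated relative to untreated controls.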

[11] = tested on: hepatocellular carcinoma (HepG2, ATCC number HB-8065); test: MTT cytotoxicity assay, HepG2 cells; assay type: cell-based; details: Homo sapiens, HepG2, 72 h, read-out: IC50 HepG2
Summary of the method: as §1

[12] = tested on: breast (MCF7, HTB-22™) cancer cell line; test: MTT cytotoxicity assay, MCF7 cells; assay type: cell-based; details: Homo sapiens, MCF7, 72 h, read-out: IC50 MCF7
Summary of the method: as §1

[13] = tested on: lung (A549) cancer cell line; test: MTT cytotoxicity assay, A549 cells; assay type: cell-based; details: Homo sapiens, A549, 72 h, read-out: IC50 A549
Summary of the method: as §1

[14] = tested on: human embryonic kidney (HEK-293, ATCC number CRL-1573) cell line; test: MTT cytotoxicity assay, Hek-293 cells; assay type: cell-based; details: HEK293, 72 h, read-out: IC50 Hek-293
Summary of the method: as §1

COc1cccc(C2C3=C(COC3=O)NC3=C2C(=O)c2ccccc2C3=O)c1 (stereo not drawn) [5a, 11-(3-Methoxyphenyl)-4,11-dihydrobenzo[g]furo[3,4-b]quinoline-1,5,10(3H)-trione]
Percentage of cell by phases, % G0/G1 ([1]; SK-LU-1, 0.08 μM): 47.91% | Percentage of cell by phases, % G2/M ([1]; SK-LU-1, 0.08 μM): 20.58% | Percentage of cell by phases, % S ([1]; SK-LU-1, 0.08 μM): 30.45% | Percentage of cell by phases, % G0/G1 ([1]; SK-LU-1, 0.16 μM): 0.58% | Percentage of cell by phases, % G2/M ([1]; SK-LU-1, 0.16 μM): 82.17% | Percentage of cell by phases, % S ([1]; SK-LU-1, 0.16 μM): 5.78% | Percentage of cell by phases, % G0/G1 ([1]; SK-LU-1, 0.32 μM): 0.28% | Percentage of cell by phases, % G2/M ([1]; SK-LU-1, 0.32 μM): 84.70% | Percentage of cell by phases, % S ([1]; SK-LU-1, 0.32 μM): 4.05% | changes in cell morphology (Hoechst staining) [2]: nucleus fragmentation and chromatin condensation | caspase-3/7 activity as compared to Ellipticine (1.3 μM) [3]: 4-5 fold | % Necrotic cells ([4]; SK-LU-1, 0.08 μM): 0.59% | % Late apoptosis cells ([4]; SK-LU-1, 0.08 μM): 0.82% | % Early apoptosis cells ([4]; SK-LU-1, 0.08 μM): 1.30% | % Total apoptosis cells ([4]; SK-LU-1, 0.08 μM): 2.12% | % Necrotic cells ([4]; SK-LU-1, 0.16 μM): 2.64% | % Late apoptosis cells ([4]; SK-LU-1, 0.16 μM): 2.40% | % Early apoptosis cells ([4]; SK-LU-1, 0.16 μM): 7.23% | % Total apoptosis cells ([4]; SK-LU-1, 0.16 μM): 9.63% | % Necrotic cells ([4]; SK-LU-1, 0.32 μM): 4.68% | % Late apoptosis cells ([4]; SK-LU-1, 0.32 μM): 4.25% | % Early apoptosis cells ([4]; SK-LU-1, 0.32 μM): 11.59% | % Total apoptosis cells ([4]; SK-LU-1, 0.32 μM): 15.84% | IC50 [5]: 1.23 ± 0.01 µM | IC50 [6]: 0.46 ± 0.01 µM | IC50 [7]: > 2.5 µM | IC50 [8]: < 0.04 µM | IC50 [9]: 9.35 ± 0.44 µM

O=C1OCC2=C1C(c1ccccc1)C1=C(N2)C(=O)c2ccccc2C1=O (stereo not drawn) [5d, 11-(Phenyl)-4,11-dihydrobenzo[g]furo[3,4-b]quinoline-1,5,10(3H)-trione]
IC50 [5]: 1.54 ± 0.01 µM | IC50 [6]: < 0.044 µM | IC50 [7]: 1.98 ± 0.04 µM | IC50 [8]: < 0.044 µM | IC50 [9]: 1.34 ± 0.01 µM

O=C1OCC2=C1C(c1ccccc1O)C1=C(N2)C(=O)c2ccccc2C1=O (stereo not drawn) [5h, 11-(2-Hydroxyphenyl)-4,11-dihydrobenzo[g]furo[3,4-b]quinoline-1,5,10(3H)-trione]
IC50 [10]: 0.57 ± 0.02 µM | IC50 [11]: 0.63 ± 0.02 µM | IC50 [12]: 1.61 ± 0.03 µM | IC50 [13]: 0.43 ± 0.01 µM | IC50 [14]: 2.03 ± 0.06 µM

O=C1OCC2=C1C(c1ccc(O)cc1)C1=C(N2)C(=O)c2ccccc2C1=O (stereo not drawn) [5i, 11-(4-Hydroxyphenyl)-4,11-dihydrobenzo[g]furo[3,4-b]quinoline-1,5,10(3H)-trione]
IC50 [10]: > 2.5 µM | IC50 [11]: > 2.5 µM | IC50 [12]: 2.23 ± 0.06 µM | IC50 [13]: 1.59 ± 0.03 µM | IC50 [14]: 6.46 ± 0.15 µM

O=C1OCC2=C1C(c1ccc([N+](=O)[O-])cc1)C1=C(N2)C(=O)c2ccccc2C1=O (stereo not drawn) [5j, 11-(4-Nitrophenyl)-4,11-dihydrobenzo[g]furo[3,4-b]quinoline-1,5,10(3H)-trione]
IC50 [10]: > 2.5 µM | IC50 [11]: > 2.5 µM | IC50 [12]: > 2.5 µM | IC50 [13]: 1.12 ± 0.04 µM | IC50 [14]: 7.17 ± 0.16 µM

N#Cc1ccc(C2C3=C(COC3=O)NC3=C2C(=O)c2ccccc2C3=O)cc1 (stereo not drawn) [5k, 4-(1,5,10-Trioxo-1,3,4,5,10,11-hexahydrobenzo[g]furo[3,4-b]quinolin-11-yl)benzonitrile]
IC50 [10]: > 2.5 µM | IC50 [11]: > 2.5 µM | IC50 [12]: > 2.5 µM | IC50 [13]: 2.03 ± 0.05 µM | IC50 [14]: > 20 µM

COc1ccc(C2C3=C(COC3=O)NC3=C2C(=O)c2ccccc2C3=O)cc1OC (stereo not drawn) [5l, 11-(3,4-Dimethoxyphenyl)-4,11-dihydrobenzo[g]furo[3,4-b]quinoline-1,5,10(3H)-trione]
IC50 [10]: 0.52 ± 0.02 µM | IC50 [11]: 0.53 ± 0.02 µM | IC50 [12]: 2.28 ± 0.07 µM | IC50 [13]: 1.1 ± 0.02 µM | IC50 [14]: 2.23 ± 0.08 µM

COc1cc(C2C3=C(COC3=O)NC3=C2C(=O)c2ccccc2C3=O)cc(OC)c1OC (stereo not drawn) [5m, 11-(3,4,5-Trimethoxyphenyl)-4,11-dihydrobenzo[g]furo[3,4-b]quinoline-1,5,10(3H)-trione]
IC50 [10]: 0.02 ± 0.01 µM | IC50 [11]: 0.02 ± 0.01 µM | IC50 [12]: 0.12 ± 0.03 µM | IC50 [13]: 0.62 ± 0.02 µM | IC50 [14]: 0.03 ± 0.01 µM

O=C1OCC2=C1C(c1cccnc1)C1=C(N2)C(=O)c2ccccc2C1=O (stereo not drawn) [5n, 11-(Pyridin-3-yl)-4,11-dihydrobenzo[g]furo[3,4-b]quinoline-1,5,10(3H)-trione]
IC50 [10]: 0.62 ± 0.01 µM | IC50 [11]: > 2.5 µM | IC50 [12]: 1.96 ± 0.04 µM | IC50 [13]: 0.61 ± 0.02 µM | IC50 [14]: 1.81 ± 0.05 µM

O=C1OCC2=C1C(c1ccc(Br)cn1)C1=C(N2)C(=O)c2ccccc2C1=O (stereo not drawn) [5o, 11-(5-Bromopyridin-2-yl)-4,11-dihydrobenzo[g]furo[3,4-b]quinoline-1,5,10(3H)-trione]
IC50 [10]: > 2.5 µM | IC50 [11]: > 2.5 µM | IC50 [12]: > 2.5 µM | IC50 [13]: > 2.5 µM | IC50 [14]: > 20 µM

Cc1c2ccncc2c(C)c2c1[nH]c1ccccc12 [Ellipticine, reference compound]
IC50 [10]: 1.15 ± 0.01 µM | IC50 [11]: 1.51 ± 0.05 µM | IC50 [12]: 1.82 ± 0.03 µM | IC50 [13]: 1.6 ± 0.02 µM | IC50 [14]: 6.18 ± 0.11 µM | Percentage of cell by phases, % G0/G1 ([1]; SK-LU-1, 1.3 μM): 10.09% | Percentage of cell by phases, % G2/M ([1]; SK-LU-1, 1.3 μM): 71.29% | Percentage of cell by phases, % S ([1]; SK-LU-1, 1.3 μM): 12.52% | % Necrotic cells ([4]; SK-LU-1, 1.3 μM): 3.00% | % Late apoptosis cells ([4]; SK-LU-1, 1.3 μM): 25.71% | % Early apoptosis cells ([4]; SK-LU-1, 1.3 μM): 28.22% | % Total apoptosis cells ([4]; SK-LU-1, 1.3 μM): 53.93%

CC[C@]1(O)C[C@H]2CN(CCc3c([nH]c4ccccc34)[C@@](C(=O)OC)(c3cc4c(cc3OC)N(C=O)[C@H]3[C@@](O)(C(=O)OC)[C@H](OC(C)=O)[C@]5(CC)C=CCN6CC[C@]43[C@@H]65)C2)C1 [Vincristine, reference compound]
Percentage of cell by phases, % G0/G1 ([1]; SK-LU-1, 0.4 μM): 52.28% | Percentage of cell by phases, % G2/M ([1]; SK-LU-1, 0.4 μM): 6.72% | Percentage of cell by phases, % S ([1]; SK-LU-1, 0.4 μM): 38.19% | Percentage of cell by phases, % G0/G1 ([1]; SK-LU-1, 4.0 μM): 0.07% | Percentage of cell by phases, % G2/M ([1]; SK-LU-1, 4.0 μM): 82.57% | Percentage of cell by phases, % S ([1]; SK-LU-1, 4.0 μM): 13.93% | % Necrotic cells ([4]; SK-LU-1, 0.4 μM): 4.15% | % Late apoptosis cells ([4]; SK-LU-1, 0.4 μM): 3.66% | % Early apoptosis cells ([4]; SK-LU-1, 0.4 μM): 15.13% | % Total apoptosis cells ([4]; SK-LU-1, 0.4 μM): 18.79% | % Necrotic cells ([4]; SK-LU-1, 4.0 μM): 3.62% | % Late apoptosis cells ([4]; SK-LU-1, 4.0 μM): 4.71% | % Early apoptosis cells ([4]; SK-LU-1, 4.0 μM): 19.93% | % Total apoptosis cells ([4]; SK-LU-1, 4.0 μM): 24.64%
